From ChEMBL document CHEMBL3739266, “Synthesis and pharmacological evaluation of some new fluorine containing hydroxypyrazolines as potential anticancer and antioxidant agents” (Eur J Med Chem, 2015) come the findings set out here.

In brackets after ≈: the same amount, converted by molar mass.

A short description of data set [1]: Antioxidant activity assessed as DPPH free radical scavenging activity after 30 mins by spectrophotometric assay. Type of data set: physicochemical. The method, boiled down:
(§1)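 Test samples at 25, 50 and 100 μg/mL in methanol, 1 mL added to 4 mL of 0.004% (w/v) methanolic DPPH. Scavenging expressed as percent inhibition relative to a control with all reagents except test compound. Ascorbic acid served as reference antioxidant.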
(DPPH is a stable violet radical that fades when it is reduced.)

Data set [2] is described as follows: Antioxidant activity assessed as DPPH free radical scavenging activity at 25 ug/ml after 30 mins by spectrophotometric assay. The class given is physicochemical. The settings on record: 0.5 h. The method, boiled down:
as §1

The nature of data set [3]: Antioxidant activity assessed as DPPH free radical scavenging activity at 50 ug/ml after 30 mins by spectrophotometric assay. The class given is physicochemical. Particulars: 0.5 h. The method, boiled down: as §1
Data set [4] in a line: Antioxidant activity assessed as DPPH free radical scavenging activity at 100 ug/ml after 30 mins by spectrophotometric assay. Type of data set: physicochemical. Particulars: 0.5 h. The method, boiled down:
as §1

Another data set concerns Vero. Put plainly: Cytotoxicity against African green monkey Vero cells assessed as growth inhibition after 48 hrs by MTT assay. Type of data set: cell-based. The settings on record: Chlorocebus sabaeus. The method, boiled down: (§2)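 MTT colorimetric assay in 96-well plates. Cells exposed to compounds for 48 h, then tetrazolium reduction to formazan was read as absorbance. IC50 taken from plotted dose–response curves. Values are mean ± SD of three independent experiments. Doxorubicin served as positive control.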
(In general: Formazan colour is commonly taken as a measure of viable cells.)

Another data set deals with MDA-MB-231. Put plainly: Cytotoxicity against human MDA-MB-231 cells assessed as growth inhibition after 48 hrs by MTT assay. The class given is functional, cell-based. Particulars: MDA-MB-231, 48 h. The method, boiled down:
as §2

For orientation: IC50 means the point on the concentration scale where inhibition reaches its midpoint.

As to `O=C1O[C@H]([C@@H](O)CO)C(O)=C1O` [ASCORBIC ACID], the IC50 in data set [1] worked out at 15.17 µg/mL (≈ 86.1 µM). Further, the “inhibition (INH)” value in data set [2] turned out to be 82.39%; in data set [3], 83.52%; in data set [4], 87.22%.
Take `COc1cccc2c1C(=O)c1c(O)c3c(c(O)c1C2=O)C[C@@](O)(C(=O)CO)C[C@@H]3O[C@H]1C[C@H](N)[C@H](O)[C@H](C)O1` [DOXORUBICIN]: the IC50 with Vero was above 100000 nM; in the data set with MDA-MB-231, 910 nM.
